Measurements from ChEMBL document CHEMBL4385606, “3,5,7-Substituted Pyrazolo[4,3- d]pyrimidine Inhibitors of Cyclin-Dependent Kinases and Their Evaluation in Lymphoma Models” (J Med Chem, 2019).

Legend:
[1] = Antiproliferative activity against human Mino cells measured after 72 hrs by calcein AM dye-based fluorescence assay; assay type: functional
Method in brief: (§1)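 Cells exposed in triplicate to six concentrations for 72 h; calcein AM added for 1 h, live-cell fluorescence read at 485/538 nm (ex/em). GI50 taken from dose-response curves.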

[2] = Antiproliferative activity against human OCI-Ly2 cells measured after 72 hrs by calcein AM dye-based fluorescence assay; assay type: functional; method in brief: as §1
[3] = biological target: Cyclin-dependent kinase 2/cyclin E1 (Homo sapiens, UniProt P24941); assay: Inhibition of His-tagged CDK2/Cyclin-E1 (unknown origin) expressed in baculovirus infected Sf9 insect cells using histone H1 as substrate measured in presence of [gamma-33P]ATP; assay type: cell-based
HT = assay: Antiproliferative activity against human HT cells measured after 72 hrs by calcein AM dye-based fluorescence assay; assay type: functional; method in brief: as §1
CDK9/cyclin T1 = CDK9/cyclin T1 (Homo sapiens, UniProt P50750); assay: Inhibition of recombinant human N-terminal GST-His6-fused CDK9 (M1 to F372 residues)/N-terminal His6-tagged cyclin T1 (M1 to K726 residues) expressed in baculovirus infected Sf9 insect cells using (YSPTSPS)2KK as substrate measured in presence of [gamma-33P]ATP
Sequence of CDK9/cyclin T1 (O60563 whole entry, the tested form may be a part): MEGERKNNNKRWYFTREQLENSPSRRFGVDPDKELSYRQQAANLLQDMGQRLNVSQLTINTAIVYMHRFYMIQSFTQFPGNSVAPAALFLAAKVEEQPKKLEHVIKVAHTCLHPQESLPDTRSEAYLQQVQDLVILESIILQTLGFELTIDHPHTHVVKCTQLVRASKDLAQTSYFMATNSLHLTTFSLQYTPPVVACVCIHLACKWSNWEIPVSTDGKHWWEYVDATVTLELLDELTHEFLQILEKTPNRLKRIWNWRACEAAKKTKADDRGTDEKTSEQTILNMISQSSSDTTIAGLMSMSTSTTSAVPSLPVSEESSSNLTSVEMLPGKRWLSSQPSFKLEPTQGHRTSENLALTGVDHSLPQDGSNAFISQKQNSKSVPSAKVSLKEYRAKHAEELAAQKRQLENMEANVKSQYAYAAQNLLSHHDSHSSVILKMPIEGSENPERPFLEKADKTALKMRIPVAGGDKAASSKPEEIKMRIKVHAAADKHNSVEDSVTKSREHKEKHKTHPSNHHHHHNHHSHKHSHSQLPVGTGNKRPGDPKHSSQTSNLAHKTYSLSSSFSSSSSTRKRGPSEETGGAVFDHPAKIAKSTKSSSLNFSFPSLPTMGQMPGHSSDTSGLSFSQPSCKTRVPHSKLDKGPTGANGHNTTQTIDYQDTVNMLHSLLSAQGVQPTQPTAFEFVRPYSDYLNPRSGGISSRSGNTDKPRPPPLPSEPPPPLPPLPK
Sequence of CDK9/cyclin T1 (P50750 whole entry, the tested form may be a part): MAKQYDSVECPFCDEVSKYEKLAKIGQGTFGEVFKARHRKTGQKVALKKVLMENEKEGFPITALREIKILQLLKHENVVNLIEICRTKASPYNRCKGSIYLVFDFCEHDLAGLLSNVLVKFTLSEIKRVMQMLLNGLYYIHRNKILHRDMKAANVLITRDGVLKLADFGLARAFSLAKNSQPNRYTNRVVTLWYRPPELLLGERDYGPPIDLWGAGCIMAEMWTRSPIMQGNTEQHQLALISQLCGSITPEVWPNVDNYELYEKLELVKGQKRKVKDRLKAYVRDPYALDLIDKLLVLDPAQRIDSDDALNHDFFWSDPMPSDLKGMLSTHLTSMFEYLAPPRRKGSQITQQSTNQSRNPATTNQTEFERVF

[4] = biological target: Cyclin-dependent kinase 4/cyclin D1 (Homo sapiens, UniProt P11802); assay: Inhibition of recombinant human N-terminal GST-fused CDK4 (S4 to E303 residues)/cyclin D1 (Q4 to I295 residues) expressed in baculovirus infected Sf9 insect cells using RPPTLSPIPHIPR as substrate measured in presence of [gamma-33P]ATP
Sequence of Cyclin-dependent kinase 4/cyclin D1 (P11802 whole entry, the tested form may be a part): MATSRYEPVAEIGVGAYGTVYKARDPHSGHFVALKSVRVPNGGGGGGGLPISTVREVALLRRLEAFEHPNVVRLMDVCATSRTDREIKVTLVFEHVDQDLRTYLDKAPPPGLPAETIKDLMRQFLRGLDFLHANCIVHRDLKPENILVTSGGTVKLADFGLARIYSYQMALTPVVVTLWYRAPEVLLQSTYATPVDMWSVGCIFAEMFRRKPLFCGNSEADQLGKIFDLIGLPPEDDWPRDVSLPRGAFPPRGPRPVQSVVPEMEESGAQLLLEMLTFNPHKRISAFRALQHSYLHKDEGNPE
Sequence of Cyclin-dependent kinase 4/cyclin D1 (P24385 whole entry, further chain, the tested form may be a part): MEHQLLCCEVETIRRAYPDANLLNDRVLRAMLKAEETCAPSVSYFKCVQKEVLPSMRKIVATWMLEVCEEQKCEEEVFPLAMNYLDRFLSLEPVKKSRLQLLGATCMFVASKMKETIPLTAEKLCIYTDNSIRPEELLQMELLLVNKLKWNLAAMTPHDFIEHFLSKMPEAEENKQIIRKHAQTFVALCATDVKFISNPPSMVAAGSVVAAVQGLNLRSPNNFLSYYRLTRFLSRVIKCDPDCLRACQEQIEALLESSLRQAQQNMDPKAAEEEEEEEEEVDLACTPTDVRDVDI
Method in brief: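 CDK/cyclin complexes tested in triplicate at minimum; IC50 values reported from those replicate determinations.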

| SMILES | IC50 [3] [nM] | IC50 (CDK9/cyclin T1) [nM] | IC50 [4] [nM] | GI50 [1] [nM] | GI50 [2] [nM] | GI50 (HT) [nM] |
| --- | --- | --- | --- | --- | --- | --- |
| CC(C)c1n[nH]c2c(NCc3ccc(-c4ccccn4)cc3)nc(SCC(O)CN3CCOCC3)nc12 (configuration not stated) | 156 |  |  | 243 | 200 | 200 |
| CC(C)c1n[nH]c2c(NCc3ccc(-c4ccccn4)cc3)nc(SC(CO)C(C)C)nc12 (configuration not stated) | 77 |  |  | 1310 | 1000 | 980 |
| CC[C@H](CO)Nc1nc(NCc2ccc(-c3ccccn3)cc2)c2ncn(C(C)C)c2n1 |  | 272 | 26100 | 202 | 307 | 263 |
| CC(C)c1n[nH]c2c(NCc3ccc(-c4ccccn4)cc3)nc(SC3CCCCC3O)nc12 (configuration not stated) | 134 |  |  | 530 | 680 | 636 |
| CC(C)c1n[nH]c2c(NCc3ccc(-c4ccccn4)cc3)nc(SCC(O)C(F)(F)F)nc12 (configuration not stated) | 132 |  |  | 641 | 585 | 690 |
| CC(C)c1n[nH]c2c(NCc3ccc(-c4ccccn4)cc3)nc(SCCN(C)C)nc12 | 77 |  |  | 93 | 61 | 54 |
| CCC(CO)Sc1nc(NCc2ccc(-c3ccccn3)cc2)c2[nH]nc(C(C)C)c2n1 (configuration not stated) | 150 |  |  | 119 | 181 | 255 |
| CC(C)c1n[nH]c2c(NCc3ccc(-c4ccccn4)cc3)nc(SCCCN(C)C)nc12 | 99 |  |  | 76 | 109 | 105 |
| CSCCSc1nc(NCc2ccc(-c3ccccn3)cc2)c2[nH]nc(C(C)C)c2n1 | 138 |  |  | 773 | 668 | 975 |
| CC(C)c1n[nH]c2c(NCc3ccc(-c4ccccn4)cc3)nc(S)nc12 | 558 |  |  | 2180 | 3240 | 2760 |
| COCSc1nc(NCc2ccc(-c3ccccn3)cc2)c2[nH]nc(C(C)C)c2n1 | 59 |  |  | 243 | 285 | 340 |
| C=CC(=O)N1CCC[C@@H](n2nc(-c3ccc(Oc4ccccc4)cc3)c3c(N)ncnc32)C1 [IBRUTINIB] |  |  |  | 10700 | 18900 | 15900 |
| CSc1nc(NCc2ccc(-c3ccccn3)cc2)c2[nH]nc(C(C)C)c2n1 |  |  |  | 1050 | 1210 | 783 |
| C=CCSc1nc(NCc2ccc(-c3ccccn3)cc2)c2[nH]nc(C(C)C)c2n1 | 100 |  |  | 923 | 858 | 1000 |
| CC(C)c1n[nH]c2c(NCc3ccc(-c4ccccn4)cc3)nc(SCC(O)CN3CCNCC3)nc12 (configuration not stated) | 171 |  |  | 767 | 435 | 332 |
| CC(C)c1n[nH]c2c(NCc3ccc(-c4ccccn4)cc3)nc(SC3CCCC3O)nc12 (configuration not stated) | 52 |  |  | 450 | 373 | 567 |

More lines, main results first:

| IC50 [3] [nM] | IC50 (CDK9/cyclin T1) [nM] | IC50 [4] [nM] | SMILES | GI50 [1] [nM] | GI50 [2] [nM] | GI50 (HT) [nM] |
| --- | --- | --- | --- | --- | --- | --- |
| 39 |  |  | CCC(O)CSc1nc(NCc2ccc(-c3ccccn3)cc2)c2[nH]nc(C(C)C)c2n1 (configuration not stated) | 427 | 280 | 273 |
| 10 |  |  | CC(C)c1n[nH]c2c(NCc3ccc(-c4ccccn4)cc3)nc(SCC(O)CO)nc12 (configuration not stated) | 10 | 22 | 21 |
| 27 |  |  | CC(C)c1n[nH]c2c(NCc3ccc(-c4ccccn4)cc3)nc(SCC(N)=O)nc12 | 197 | 163 | 192 |
| 22 |  |  | CC(C)c1n[nH]c2c(NCc3ccc(-c4ccccn4)cc3)nc(SCCCN)nc12 | 156 | 151 | 120 |
| 19 |  |  | CC(C)c1n[nH]c2c(NCc3ccc(-c4ccccn4)cc3)nc(SCC3CNC(=O)O3)nc12 (configuration not stated) | 69 | 53 | 80 |
| 52 |  |  | CC(C)c1n[nH]c2c(NCc3ccc(-c4ccccn4)cc3)nc(SC3CCCCC3N)nc12 (configuration not stated) | 157 | 136 | 139 |
| 20 |  |  | CC(C)c1n[nH]c2c(NCc3ccc(-c4ccccn4)cc3)nc(SCC(C)(C)N)nc12 | 64 | 100 | 85 |
| 30 |  |  | CC(C)c1n[nH]c2c(NCc3ccc(-c4ccccn4)cc3)nc(SCC(C)(C)O)nc12 | 477 | 610 | 507 |
| 21 |  |  | CC(C)c1n[nH]c2c(NCc3ccc(-c4ccccn4)cc3)nc(SCCCO)nc12 | 89 | 102 | 109 |
| 13 |  |  | CNCCSc1nc(NCc2ccc(-c3ccccn3)cc2)c2[nH]nc(C(C)C)c2n1 | 40 | 92 | 56 |
| 18 |  |  | CC(C)c1n[nH]c2c(NCc3ccc(-c4ccccn4)cc3)nc(SCCNC(N)=O)nc12 | 136 | 198 | 240 |
| 19 |  |  | CC(C)c1n[nH]c2c(NCc3ccc(-c4ccccn4)cc3)nc(SCCC(N)=O)nc12 | 81 | 84 | 120 |
| 41 |  |  | CC(=O)NCCSc1nc(NCc2ccc(-c3ccccn3)cc2)c2[nH]nc(C(C)C)c2n1 | 42 | 54 | 71 |
| 31 |  |  | CC(C)c1n[nH]c2c(NCc3ccc(-c4ccccn4)cc3)nc(SCC(O)CN)nc12 (racemic) | 64 | 55 | 55 |
| 32 |  |  | CC(C)c1n[nH]c2c(NCc3ccc(-c4ccccn4)cc3)nc(SCCn3ccnc3)nc12 | 135 | 145 | 155 |
| 11 |  |  | CC(C)c1n[nH]c2c(NCc3ccc(-c4ccccn4)cc3)nc(SC[C@H](O)CN)nc12 | 51 | 99 | 63 |
| 12 |  |  | CC(C)c1n[nH]c2c(NCc3ccc(-c4ccccn4)cc3)nc(SCC(N)CN)nc12 (configuration not stated) | 770 | 780 | 480 |
| 3 |  |  | CC(C)c1n[nH]c2c(NCc3ccc(-c4ccccn4)cc3)nc(SC(C)C(C)O)nc12 (configuration not stated) | 160 | 141 | 190 |
| 12 |  |  | CC(O)CSc1nc(NCc2ccc(-c3ccccn3)cc2)c2[nH]nc(C(C)C)c2n1 (configuration not stated) | 81 | 152 | 62 |
| 30 |  |  | CC(C)c1n[nH]c2c(NCc3ccc(-c4ccccn4)cc3)nc(SCCNC(=N)N)nc12 | 390 | 812 | 390 |
| 3 |  |  | CC(C)c1n[nH]c2c(NCc3ccc(-c4ccccn4)cc3)nc(SCCO)nc12 | 40 | 50 | 48 |
